Data: ChEMBL document CHEMBL3739255, “Novel Series of Dihydropyridinone P2X7 Receptor Antagonists” (J Med Chem, 2015)
Values after ≈ are worked out from the molar mass of the structure shown.

Assays:
Liver microsome [1] = assay: Metabolic stability in rat liver microsomes assessed as GSH adduct formation at 20 uM preincubated for 5 mins followed by NADPH addition measured after 60 mins by LC/MS/MS analysis; format: ADME; details: 1 h
How it was run: (§1)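 Liver microsomes (human or rat) incubated with compound and glutathione. The GSH adduct is quantified by UV chromatography as % relative peak area versus the summed areas of GSH adduct, other metabolites and parent compound.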

Liver microsome [2] = assay: Metabolic stability in human liver microsomes assessed as GSH adduct formation at 20 uM preincubated for 5 mins followed by NADPH addition measured after 60 mins by LC/MS/MS analysis; format: ADME; details: 1 h; how it was run: as §1
Liver microsome [3] = assay: Retention time of the compound in rat liver microsomes at 20 uM by LC/UV chromatogram analysis; format: ADME
Liver microsome [4] = assay: Retention time of the compound in human liver microsomes at 20 uM by LC/UV chromatogram analysis; format: ADME
Salmonella typhimurium = assay: Genotoxicity in Salmonella typhimurium by Ames test; format: toxicity, organism-based; details: salmonella enterica subsp. enterica serovar typhimurium
P2X purinoceptor 7 [5] = target: T1, P2X purinoceptor 7 (Homo sapiens, UniProt Q99572); assay: Antagonist activity at P2X7R in human whole blood assessed as inhibition of LPS-induced IL-1beta production incubated for 30 mins followed by ATP addition for 30 mins by ELISA assay; format: tissue-based
T1 sequence (Q99572 whole entry): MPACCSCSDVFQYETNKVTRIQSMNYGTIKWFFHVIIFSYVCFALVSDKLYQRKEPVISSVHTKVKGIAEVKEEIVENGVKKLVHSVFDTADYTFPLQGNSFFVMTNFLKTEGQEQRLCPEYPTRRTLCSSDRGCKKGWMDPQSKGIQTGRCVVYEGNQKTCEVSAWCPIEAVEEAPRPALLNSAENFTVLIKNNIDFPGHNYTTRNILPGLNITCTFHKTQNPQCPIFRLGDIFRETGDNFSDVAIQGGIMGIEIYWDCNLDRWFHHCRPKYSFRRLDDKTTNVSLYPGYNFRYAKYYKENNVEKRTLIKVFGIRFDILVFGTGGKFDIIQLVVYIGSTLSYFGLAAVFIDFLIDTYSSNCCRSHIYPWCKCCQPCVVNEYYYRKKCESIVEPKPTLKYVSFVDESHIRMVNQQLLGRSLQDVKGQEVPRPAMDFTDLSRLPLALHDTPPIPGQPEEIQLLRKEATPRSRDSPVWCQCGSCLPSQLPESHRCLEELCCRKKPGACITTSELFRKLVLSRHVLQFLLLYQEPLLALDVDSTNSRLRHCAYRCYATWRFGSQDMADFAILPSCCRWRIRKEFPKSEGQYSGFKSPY

P2X purinoceptor 7 [6] = target: T1, P2X purinoceptor 7; assay: Antagonist activity at human P2X7R expressed in BzATP-stimulated human 1321N1 cells incubated for 20 mins followed by BzATP stimulation measured every 1 sec for 60 secs followed by 3 sec intervals for 4 mins by FLIPR Ca2+ assay in presence of ionomycin; format: cell-based
How it was run: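 1321N1 cells stably expressing human P2X7R, stimulated with BzATP; calcium flux read on FLIPR. IC50 is the mean of n ≥ 2 runs, each including a positive control.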

Cytochrome P450 2D6 = Cytochrome P450 2D6 (Homo sapiens, UniProt P10635); assay: Inhibition of human CYP2D6 by fluorescence assay; format: ADME
Cytochrome P450 2D6, sequence (P10635 whole entry): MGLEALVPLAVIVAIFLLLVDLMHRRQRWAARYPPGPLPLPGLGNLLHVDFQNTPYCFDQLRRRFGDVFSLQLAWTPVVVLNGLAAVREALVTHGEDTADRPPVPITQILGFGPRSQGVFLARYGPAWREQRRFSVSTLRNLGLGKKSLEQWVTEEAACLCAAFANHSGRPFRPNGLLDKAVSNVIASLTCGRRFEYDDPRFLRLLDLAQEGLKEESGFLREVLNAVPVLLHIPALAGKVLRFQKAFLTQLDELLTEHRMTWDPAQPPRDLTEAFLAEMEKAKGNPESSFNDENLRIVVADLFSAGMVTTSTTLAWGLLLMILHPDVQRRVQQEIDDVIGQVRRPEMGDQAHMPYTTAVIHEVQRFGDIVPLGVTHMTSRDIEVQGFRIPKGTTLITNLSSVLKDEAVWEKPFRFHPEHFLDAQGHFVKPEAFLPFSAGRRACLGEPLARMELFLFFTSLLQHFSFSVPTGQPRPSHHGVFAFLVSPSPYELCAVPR
How it was run: (§2)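 IC50 values for CYP3A4, CYP2D6 and CYP2C9 from a fluorescence-based inhibition assay; average of n ≥ 2.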

Cytochrome P450 2C9 = Cytochrome P450 2C9 (Homo sapiens, UniProt P11712); assay: Inhibition of human CYP2C9 by fluorescence assay; format: ADME; how it was run: as §2
Cytochrome P450 2C9, sequence (P11712 whole entry): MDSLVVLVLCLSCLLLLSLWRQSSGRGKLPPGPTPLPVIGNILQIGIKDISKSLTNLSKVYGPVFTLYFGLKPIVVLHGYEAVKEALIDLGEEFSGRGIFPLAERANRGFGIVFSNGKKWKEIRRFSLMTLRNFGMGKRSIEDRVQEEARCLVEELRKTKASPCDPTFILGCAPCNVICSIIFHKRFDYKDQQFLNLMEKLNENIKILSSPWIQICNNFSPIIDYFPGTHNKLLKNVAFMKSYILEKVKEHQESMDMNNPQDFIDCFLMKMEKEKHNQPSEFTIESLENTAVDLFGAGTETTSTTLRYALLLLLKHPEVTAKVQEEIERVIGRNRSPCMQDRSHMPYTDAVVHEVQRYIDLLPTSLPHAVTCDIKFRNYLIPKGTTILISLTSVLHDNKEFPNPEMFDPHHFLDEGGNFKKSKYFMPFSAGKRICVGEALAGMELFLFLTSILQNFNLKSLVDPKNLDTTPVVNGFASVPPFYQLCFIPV

[7] = Clearance in rat at 0.5 mg/kg, iv administered as single dose; format: ADME, organism-based; details: in vivo
How it was run: (§3)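 Single-dose rat PK: iv at 0.5 mg/kg and po at 2 mg/kg. n ≥ 2 animals per time point. Oral AUC normalized to dose; clearance, Vdss and half-life taken from the iv arm.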

Liver microsome [8] = assay: Drug metabolism in human liver microsomes assessed as GSH adduct UV peak area at 20 uM preincubated for 5 mins followed by NADPH addition measured after 60 mins by LC/MS/MS analysis relative to total area of GSH adduct, other metabolites, parent compound; format: ADME; details: 1 h
[9] = Volume of distribution at steady state in rat at 2 mg/kg, po and 0.5 mg/kg, iv administered as single dose; format: ADME, organism-based; details: in vivo, read-out: Vdss
How it was run: (§4)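 Rats given a single dose, iv 0.5 mg/kg or po 2 mg/kg, with n ≥ 2 per time point. Bioavailability is derived from the po and iv exposures. Vdss is reported in L/kg.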

[10] = Oral bioavailability in rat at 2 mg/kg administered as single dose; format: ADME, organism-based; details: in vivo; how it was run: as §4
Cytochrome P450 3A4 = Cytochrome P450 3A4 (Homo sapiens, UniProt P08684); assay: Inhibition of human CYP3A4 by fluorescence assay; format: ADME; how it was run: as §2
Cytochrome P450 3A4, sequence (P08684 whole entry): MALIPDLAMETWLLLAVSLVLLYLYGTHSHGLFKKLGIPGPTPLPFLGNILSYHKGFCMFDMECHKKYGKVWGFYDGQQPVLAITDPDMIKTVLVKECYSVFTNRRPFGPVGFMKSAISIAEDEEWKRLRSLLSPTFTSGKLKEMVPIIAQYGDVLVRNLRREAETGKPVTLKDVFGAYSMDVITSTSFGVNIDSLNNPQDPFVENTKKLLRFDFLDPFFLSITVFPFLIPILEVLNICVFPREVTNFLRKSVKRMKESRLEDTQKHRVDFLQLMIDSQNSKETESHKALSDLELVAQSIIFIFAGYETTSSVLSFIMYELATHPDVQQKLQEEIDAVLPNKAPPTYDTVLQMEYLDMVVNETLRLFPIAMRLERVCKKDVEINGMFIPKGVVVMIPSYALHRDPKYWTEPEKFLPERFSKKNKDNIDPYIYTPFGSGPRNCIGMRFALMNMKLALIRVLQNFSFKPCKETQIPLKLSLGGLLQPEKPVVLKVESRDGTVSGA

[11] = Half life in rat at 0.5 mg/kg, iv administered as single dose; format: ADME, organism-based; details: in vivo; how it was run: as §3
[12] = Solubility of compound by lyophilization solubility assay; format: physicochemical
Rattus norvegicus = assay: Dose normalized AUC in rat at 2 mg/kg, po administered as single dose; format: ADME, organism-based; details: in vivo; how it was run: as §3
[13] = Intrinsic clearance in rat liver microsomes assessed per mg of protein at 1 uM after 1 hr by LC/MS/MS analysis; format: ADME; details: read-out: CLH
[14] = Intrinsic clearance in human liver microsomes assessed per mg of protein at 1 uM after 1 hr by LC/MS/MS analysis; format: ADME; details: read-out: CLH
[15] = Drug level in solid phase treated with (4S)-N-[4-Chloro-5-(2-hydroxyethoxy)-2-methyl-phenyl]-4-(4-fluorophenyl)-2-oxo-3,4-dihydro-1H-pyridine-5-carboxamide after 1 month; format: physicochemical; details: 730.5 h
[16] = Drug degradation in human plasma at 10 uM after 4 hrs by LC/MS/MS analysis; format: ADME, cell-free; details: read-out: Drug degradation
Liver microsome [17] = assay: Drug metabolism in rat liver microsomes assessed as GSH adduct UV peak area at 20 uM preincubated for 5 mins followed by NADPH addition measured after 60 mins by LC/MS/MS analysis relative to total area of GSH adduct, other metabolites, parent compound; format: ADME; details: 1 h

Row | Compound | IC50 (P2X purinoceptor 7 [5]) [nM] | IC50 (P2X purinoceptor 7 [6]) [nM] | Activity (Salmonella typhimurium) | other results
1 | O=C1C=CN(C(=O)Nc2ccc3ncccc3c2Br)[C@H](c2ccc(F)cc2)C1 |  |  |  | Stability (Liver microsome [1]): Stable; Stability (Liver microsome [2]): Stable
2 | COc1cc(NC(=O)N2C=CC(=O)C[C@H]2c2ccc(F)cc2)c(Br)c(SC[C@H](NC(=O)CC[C@H](N)C(=O)O)C(=O)NCC(=O)O)c1O |  |  |  | Retention_time (Liver microsome [3]): 10.74 min; Retention_time (Liver microsome [4]): 10.74 min
3 | Cc1ccc(-c2ccnn(CCO)c2=O)cc1NC(=O)C1=CN(C)C(=O)C[C@H]1c1ccc(F)cc1 | 17 |  | Non-toxic | 
4 | O=C1C=CN(C(=O)Nc2cc(OCCO)c(Cl)cc2Br)[C@H](c2ccc(F)cc2)C1 |  | 40 |  | 
5 | COc1cc(I)c(CC(=O)N2C=CC(=O)C[C@@H]2c2ccccc2)cc1OC |  | 3800 |  | 
6 | COc1cc(NC(=O)N2C=CC(=O)C[C@H]2c2ccccc2)c(Br)cc1Cl |  | 33 |  | 
7 | Cc1ccc(-n2ncccc2=O)cc1NC(=O)C1=CN(C)C(=O)C[C@H]1c1ccc(F)cc1 | 33 |  | Non-toxic | 
8 | Cc1cc(Cl)c(OCCO)cc1N |  |  | Toxic | Drug metabolism [15]: metabolite_detected
9 | COc1cc(NC(=O)N2C=CC(=O)C[C@@H]2c2ccccc2)c(Br)cc1Cl |  | > 10000 |  | 
10 | CN1C=C(C(=O)Nc2cc(-c3ccn[nH]c3=O)ccc2F)[C@H](c2ccc(F)cc2)CC1=O | 27 | 26 | Non-toxic | 
11 | COc1cc(I)c(CC(=O)N2C=CC(=O)CC2c2ccccc2)cc1OC (racemic) |  | 104 |  | microsomal CLint at 1 µM [13]: 548 µL/min/mg; microsomal CLint at 1 µM [14]: 168 µL/min/mg
12 | COc1cc(NC(=O)N2C=CC(=O)C[C@H]2c2ccc(F)cc2)c(Br)cc1F |  | 32 |  | 
13 | COc1cc(Br)c(CC(=O)N2C=CC(=O)CC2c2ccccc2)cc1OC (racemic) |  | 92 |  | microsomal CLint at 1 µM [13]: 490 µL/min/mg; microsomal CLint at 1 µM [14]: 153 µL/min/mg
14 | COC[C@H](O)Cn1c(=O)cnn(-c2ccc(C)c(NC(=O)C3=CN(C)C(=O)C[C@H]3c3ccc(F)cc3)c2)c1=O | 17 | 30 | Non-toxic | IC50 (Cytochrome P450 2D6): > 50000 nM; Stability (Liver microsome [17]): Stable; IC50 (Cytochrome P450 2C9): > 50000 nM; clearance [7]: 23 mL/min/kg; Stability (Liver microsome [8]): Stable; Vd [9]: 1.2 L/kg; bioavailability [10]: 20%; IC50 (Cytochrome P450 3A4): > 50000 nM; half-life [11]: 4 h; solubility [12]: 1020 µg/mL (≈ 1910 µM); AUC (Rattus norvegicus): 279 ng·h/mL
15 | COc1cc(NC(=O)N2C=CC(=O)C[C@H]2c2ccc(F)cc2)c(Br)cc1Cl |  | 37 |  | 
16 | Cc1ccc(-c2ccnn(C)c2=O)cc1NC(=O)C1=CN(C)C(=O)C[C@H]1c1ccc(F)cc1 | 6 |  | Toxic | 
17 | COc1cc(I)c(CC(=O)N2C=CC(=O)C[C@H]2c2ccccc2)cc1OC |  | 38 |  | 
18 | COc1cc(Br)c(NC(=O)N2C=CC(=O)CC2c2ccccc2)cc1OC (racemic) |  | 39 |  | microsomal CLint at 1 µM [13]: 78 µL/min/mg; microsomal CLint at 1 µM [14]: 22 µL/min/mg
19 | Cc1ccc(-c2ccn[nH]c2=O)cc1NC(=O)C1=CN(C)C(=O)C[C@H]1c1ccc(F)cc1 | 20 |  | Toxic | 

Further compounds by falling IC50 (P2X purinoceptor 7 [6]), results first:

Row | IC50 (P2X purinoceptor 7 [5]) [nM] | IC50 (P2X purinoceptor 7 [6]) [nM] | Compound | Activity (Salmonella typhimurium) | other results
20 | 47 | 23 | Cc1cc2cnn(CCO)c2cc1NC(=O)C1=CNC(=O)C[C@H]1c1ccc(F)cc1 |  | 
21 | 21 | 22 | Cc1ccc(-n2ccccc2=O)cc1NC(=O)C1=CN(C)C(=O)N[C@H]1c1ccc(F)cc1 | Non-toxic | 
22 |  | 12 | COc1cc(C)c(NC(=O)N2C=CC(=O)C[C@H]2c2ccc(F)cc2)cc1OC |  | microsomal CLint at 1 µM [13]: 25 µL/min/mg; microsomal CLint at 1 µM [14]: 8.2 µL/min/mg
23 |  | 9 | COc1cc(C)c(C)c(NC(=O)C2=CNC(=O)C[C@H]2c2ccc(F)cc2)c1 |  | 
24 |  | 9 | COc1cc(Br)c(NC(=O)N2C=CC(=O)C[C@H]2c2ccc(F)cc2)cc1OC |  | Retention_time (Liver microsome [3]): 16.58 min; Retention_time (Liver microsome [4]): 16.58 min
25 | 107 | 9 | COc1cc(Br)c(NC(=O)C2=CNC(=O)C[C@H]2c2cccc(F)c2)cc1OC |  | 
26 |  | 9 | Cc1cc(Cl)c(OCCO)cc1NC(=O)N1C=CC(=O)C[C@H]1c1ccc(F)cc1 |  | metabolised at 4 h, 10 µM [16]: 50%
27 | 13 | 8 | Cc1cc(F)c(-c2ccnn(C)c2=O)cc1NC(=O)C1=CN(C)C(=O)C[C@H]1c1ccc(F)cc1 | Non-toxic | IC50 (Cytochrome P450 2D6): > 32000 nM; IC50 (Cytochrome P450 2C9): > 32000 nM; clearance [7]: 17 mL/min/kg; Stability (Liver microsome [8]): Stable; Vd [9]: 1 L/kg; bioavailability [10]: 64%; IC50 (Cytochrome P450 3A4): > 32000 nM; half-life [11]: 1 h; solubility [12]: 322 µg/mL (≈ 693 µM); AUC (Rattus norvegicus): 1121 ng·h/mL
